Experimental data: ChEMBL document CHEMBL1212842, “Substrate specificity and inhibitory study of human airway trypsin-like protease” (Bioorg Med Chem, 2010)
Where a SMILES comes first, the peptide text is derived from it. [ ]: non-standard residue; d: D form. The star is where a group is joined. NH(3-CONH2-4-NO2-Ph) = NC(=O)c1cc(N*)ccc1[N+](=O)[O-]; AMC = Cc1cc(=O)oc2cc(N*)ccc12; 2Abz = Nc1ccccc1C(=O)O; Boc = CC(C)(C)OC(=O)*

Key:
Homo sapiens [1] = species on record: Homo sapiens; test: Activity at human tryptase by FRET assay
Bos taurus [2] = species on record: Bos taurus; test: Activity at bovine trypsin by FRET assay
Homo sapiens [3] = species on record: Homo sapiens; test: Ratio of Kcat to Km for human tryptase by FRET assay
Bos taurus [4] = species on record: Bos taurus; test: Ratio of Kcat to Km for bovine trypsin by FRET assay
[5] = molecular target: T1, Suppressor of tumorigenicity 14 protein (Homo sapiens, UniProt Q9Y5Y6); test: Inhibition of human matriptase by FRET assay
T1 sequence (Q9Y5Y6 whole entry): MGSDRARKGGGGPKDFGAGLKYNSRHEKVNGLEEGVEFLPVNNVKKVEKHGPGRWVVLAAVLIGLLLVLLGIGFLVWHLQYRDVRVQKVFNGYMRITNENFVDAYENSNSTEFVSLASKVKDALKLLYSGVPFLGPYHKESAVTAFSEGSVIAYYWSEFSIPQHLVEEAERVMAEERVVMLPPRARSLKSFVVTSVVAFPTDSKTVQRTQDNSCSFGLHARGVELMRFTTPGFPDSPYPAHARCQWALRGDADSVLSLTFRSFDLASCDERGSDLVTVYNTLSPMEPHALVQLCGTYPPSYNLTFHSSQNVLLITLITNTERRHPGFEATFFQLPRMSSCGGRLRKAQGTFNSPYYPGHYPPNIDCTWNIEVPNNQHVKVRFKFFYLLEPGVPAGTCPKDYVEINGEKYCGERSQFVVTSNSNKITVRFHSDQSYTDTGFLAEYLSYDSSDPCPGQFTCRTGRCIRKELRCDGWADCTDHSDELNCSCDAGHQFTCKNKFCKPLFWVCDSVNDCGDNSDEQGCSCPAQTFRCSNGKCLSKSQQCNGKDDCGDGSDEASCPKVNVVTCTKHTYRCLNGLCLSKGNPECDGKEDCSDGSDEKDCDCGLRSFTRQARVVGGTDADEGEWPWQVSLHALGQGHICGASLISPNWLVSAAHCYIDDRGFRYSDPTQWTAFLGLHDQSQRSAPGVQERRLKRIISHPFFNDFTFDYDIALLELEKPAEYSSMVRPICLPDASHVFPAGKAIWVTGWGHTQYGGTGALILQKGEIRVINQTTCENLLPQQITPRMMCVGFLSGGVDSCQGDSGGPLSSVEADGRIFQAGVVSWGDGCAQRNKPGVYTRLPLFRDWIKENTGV

[6] = molecular target: T2, Transmembrane protease serine 11D (Homo sapiens, UniProt O60235); test: Inhibition of human HAT by FRET assay
T2 sequence (O60235 whole entry): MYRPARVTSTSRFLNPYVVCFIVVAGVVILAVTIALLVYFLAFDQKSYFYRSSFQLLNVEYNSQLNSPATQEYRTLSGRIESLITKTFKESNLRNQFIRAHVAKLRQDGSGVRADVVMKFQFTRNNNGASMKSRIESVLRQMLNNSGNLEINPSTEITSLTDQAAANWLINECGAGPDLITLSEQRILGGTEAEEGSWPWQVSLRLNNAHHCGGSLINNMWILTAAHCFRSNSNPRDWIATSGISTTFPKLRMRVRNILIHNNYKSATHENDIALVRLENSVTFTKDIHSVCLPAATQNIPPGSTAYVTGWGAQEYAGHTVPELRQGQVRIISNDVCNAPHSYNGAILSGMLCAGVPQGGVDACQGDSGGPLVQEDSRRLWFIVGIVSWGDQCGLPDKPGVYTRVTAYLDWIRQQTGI
Method in brief: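 Inhibitor at increasing concentrations (0–100 nM) was preincubated for 60 min with enzyme (20 nM) in Tris-HCl, pH 7.8. Chromogenic substrate (1.8–100 µM) was then added and absorbance was followed over time. For HAT, the substrate was an ABZ/ANB-labelled tetrapeptide. Ki was calculated from the initial velocities of hydrolysis.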

[7] = Inhibition of bovine trypsin by FRET assay; design: species or system Bos taurus
[8] = Inhibition of human tryptase by FRET assay
[9] = substrate: N=C(N)NCCC[C@H](NC(=O)c1ccccc1N)C(=O)N[C@@H](CCC(N)=O)C(=O)N[C@@H](CC(=O)O)C(=O)N[C@@H](CCCNC(=N)N)C(=O)Nc1ccc([N+](=O)[O-])c(C(N)=O)c1; test: (§1) Ratio of Kcat to Km for human HAT by FRET assay
[10] = substrate: Cc1cc(=O)oc2cc(NC(=O)[C@H](CCCNC(=N)N)NC(=O)[C@H](CO)NC(=O)[C@H](Cc3ccccc3)NC(=O)OC(C)(C)C)ccc12; test: as §1
[11] = substrate: N=C(N)NCCC[C@H](NC(=O)c1ccccc1N)C(=O)N[C@@H](CCC(N)=O)C(=O)N[C@@H](CC(=O)O)C(=O)N[C@@H](CCCCN)C(=O)Nc1ccc([N+](=O)[O-])c(C(N)=O)c1; test: as §1
[12] = substrate: N=C(N)NCCC[C@H](NC(=O)c1ccccc1N)C(=O)N[C@@H](CCC(N)=O)C(=O)N[C@@H](CC(=O)O)C(=O)N[C@@H](CCCNC(=N)N)C(=O)Nc1ccc([N+](=O)[O-])c(C(N)=O)c1; test: (§2) Activity at human HAT by FRET assay
[13] = substrate: Cc1cc(=O)oc2cc(NC(=O)[C@H](CCCNC(=N)N)NC(=O)[C@H](CO)NC(=O)[C@H](Cc3ccccc3)NC(=O)OC(C)(C)C)ccc12; test: as §2
[14] = substrate: N=C(N)NCCC[C@H](NC(=O)c1ccccc1N)C(=O)N[C@@H](CCC(N)=O)C(=O)N[C@@H](CC(=O)O)C(=O)N[C@@H](CCCCN)C(=O)Nc1ccc([N+](=O)[O-])c(C(N)=O)c1; test: as §2
[15] = substrate: N=C(N)NCCC[C@H](NC(=O)c1ccccc1N)C(=O)N[C@@H](CCC(N)=O)C(=O)N[C@@H](CC(=O)O)C(=O)N[C@@H](CCCNC(=N)N)C(=O)Nc1ccc([N+](=O)[O-])c(C(N)=O)c1; test: (§3) Ratio of Kcat to Km for human matriptase by FRET assay
[16] = substrate: Cc1cc(=O)oc2cc(NC(=O)[C@H](CCCNC(=N)N)NC(=O)[C@H](CO)NC(=O)[C@H](Cc3ccccc3)NC(=O)OC(C)(C)C)ccc12; test: as §3
[17] = substrate: N=C(N)NCCC[C@H](NC(=O)c1ccccc1N)C(=O)N[C@@H](CCC(N)=O)C(=O)N[C@@H](CC(=O)O)C(=O)N[C@@H](CCCCN)C(=O)Nc1ccc([N+](=O)[O-])c(C(N)=O)c1; test: as §3
[18] = substrate: N=C(N)NCCC[C@H](NC(=O)c1ccccc1N)C(=O)N[C@@H](CCC(N)=O)C(=O)N[C@@H](CC(=O)O)C(=O)N[C@@H](CCCNC(=N)N)C(=O)Nc1ccc([N+](=O)[O-])c(C(N)=O)c1; test: (§4) Activity at human matriptase by FRET assay
[19] = substrate: Cc1cc(=O)oc2cc(NC(=O)[C@H](CCCNC(=N)N)NC(=O)[C@H](CO)NC(=O)[C@H](Cc3ccccc3)NC(=O)OC(C)(C)C)ccc12; test: as §4
[20] = substrate: N=C(N)NCCC[C@H](NC(=O)c1ccccc1N)C(=O)N[C@@H](CCC(N)=O)C(=O)N[C@@H](CC(=O)O)C(=O)N[C@@H](CCCCN)C(=O)Nc1ccc([N+](=O)[O-])c(C(N)=O)c1; test: as §4

**Q.** Which Km (Homo sapiens [1]) does the source give for `Cc1cc(=O)oc2cc(NC(=O)[C@H](CCCNC(=N)N)NC(=O)[C@H](CO)NC(=O)[C@H](Cc3ccccc3)NC(=O)OC(C)(C)C)ccc12` (Boc-Phe-Ser-Arg-{AMC}) here?
**A.** 19.4 µM

**Q.** What about the kcat (Homo sapiens [1]) of the same molecule?
**A.** 53.6 ×10⁻¹ /s

**Q.** And the Km (Bos taurus [2])?
**A.** 16.5 µM

**Q.** What about the kcat (Bos taurus [2]) of the same molecule?
**A.** 72.3 ×10⁻¹ /s

**Q.** What about the kcat/Km (Homo sapiens [3]) of the same molecule?
**A.** 276 ×10³ /M/s

**Q.** And the kcat/Km (Bos taurus [4])?
**A.** 442 ×10³ /M/s

**Q.** Which Ki [5] does the source give for `N=C(N)NCCC[C@H](NC(=O)[C@H](CC(=O)O)NC(=O)[C@H](CCC(N)=O)NC(=O)[C@H](CCCNC(=N)N)NC(=O)c1ccccc1N)C(=O)O` (H-[2Abz]RQDR-OH) here?
**A.** 973 nM

**Q.** What about the Ki [6] of the same molecule?
**A.** 54.3 nM

**Q.** What about the Ki [7] of the same molecule?
**A.** 3.93 µM

**Q.** What about the Ki [8] of the same molecule?
**A.** 2130 nM

**Q.** Which results are given for `N=C(N)NCCC[C@H](NC(=O)c1ccccc1N)C(=O)N[C@@H](CCC(N)=O)C(=O)N[C@@H](CC(=O)O)C(=O)N[C@@H](CCCNC(=N)N)C(=O)Nc1ccc([N+](=O)[O-])c(C(N)=O)c1` (H-[2Abz]RQDR-{NH(3-CONH2-4-NO2-Ph)})?
**A.** Km (Homo sapiens [1]): 155 µM; kcat (Homo sapiens [1]): 42.2 ×10⁻¹ /s; Km (Bos taurus [2]): 1120 µM; kcat (Bos taurus [2]): 1.4 ×10⁻¹ /s; kcat/Km (Homo sapiens [3]): 27.4 ×10³ /M/s; kcat/Km (Bos taurus [4]): 0.2 ×10³ /M/s

**Q.** For `N=C(N)NCCC[C@H](NC(=O)c1ccccc1N)C(=O)N[C@@H](CCC(N)=O)C(=O)N[C@@H](CC(=O)O)C(=O)N[C@@H](CCCCN)C(=O)Nc1ccc([N+](=O)[O-])c(C(N)=O)c1` (H-[2Abz]RQDK-{NH(3-CONH2-4-NO2-Ph)}), which Km (Homo sapiens [1]) is on record?
**A.** 269 µM

**Q.** What about the kcat (Homo sapiens [1]) of the same molecule?
**A.** 11.8 ×10⁻¹ /s

**Q.** And the Km (Bos taurus [2])?
**A.** 1840 µM

**Q.** And the kcat (Bos taurus [2])?
**A.** 0.8 ×10⁻¹ /s

**Q.** What about the kcat/Km (Homo sapiens [3]) of the same molecule?
**A.** 6.7 ×10³ /M/s

**Q.** And the kcat/Km (Bos taurus [4])?
**A.** 0.1 ×10³ /M/s

B1: Transmembrane protease serine 11D (Homo sapiens), O60235 (protein)
chain: T2 sequence (O60235 whole entry)
**Q.** For B1, which kcat/Km [9] is on record?
**A.** 454 ×10³ /M/s

**Q.** What about the kcat/Km [10] of the same molecule?
**A.** 58.2 ×10³ /M/s

**Q.** And the kcat/Km [11]?
**A.** 195 ×10³ /M/s

**Q.** And the Km [12]?
**A.** 25.4 µM

**Q.** And the kcat [12]?
**A.** 115 ×10⁻¹ /s

**Q.** And the Km [13]?
**A.** 43.6 µM

**Q.** What about the kcat [13] of the same molecule?
**A.** 25.4 ×10⁻¹ /s

**Q.** And the Km [14]?
**A.** 12.3 µM

**Q.** And the kcat [14]?
**A.** 24.1 ×10⁻¹ /s

B2: Suppressor of tumorigenicity 14 protein (Homo sapiens), Q9Y5Y6 (protein)
chain: T1 sequence (Q9Y5Y6 whole entry)
**Q.** For B2, which kcat/Km [15] is on record?
**A.** 98.4 ×10³ /M/s

**Q.** What about the kcat/Km [16] of the same molecule?
**A.** 356 ×10³ /M/s

**Q.** And the kcat/Km [17]?
**A.** 23.1 ×10³ /M/s

**Q.** And the Km [18]?
**A.** 68.5 µM

**Q.** And the kcat [18]?
**A.** 67.4 ×10⁻¹ /s

**Q.** What about the Km [19] of the same molecule?
**A.** 12.1 µM

**Q.** What about the kcat [19] of the same molecule?
**A.** 42.8 ×10⁻¹ /s

**Q.** What about the Km [20] of the same molecule?
**A.** 70.6 µM

**Q.** And the kcat [20]?
**A.** 16.3 ×10⁻¹ /s
